ALR H2O2 inh – blocks human ALR sulfhydryl oxidase activity; P55789; inhibition, % (concentration not given with the values); 290,000 tested, 3.8% active; AID 485317; purified ALR, DTT oxidation, H2O2 HRP-luminol luminescence;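 active = mean replicate inhibition above about 79%, with every replicate also reaching it, limit read from the data; inconclusive = only one of the two criteria met; inactive = mean below limit and not every replicate reaching it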
Target sequence (P55789 whole entry, looked up): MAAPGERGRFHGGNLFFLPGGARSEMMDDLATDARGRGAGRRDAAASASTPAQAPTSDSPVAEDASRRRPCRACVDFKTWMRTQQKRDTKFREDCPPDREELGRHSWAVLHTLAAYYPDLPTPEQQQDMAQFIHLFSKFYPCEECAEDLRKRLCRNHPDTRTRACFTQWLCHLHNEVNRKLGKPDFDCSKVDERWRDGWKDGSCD
FAS-TE inh – FAS thioesterase (human) inhibition | 360,000 tested, 0.67% active | recombinant FAS-TE, OMFH fluorogenic substrate, fluorescence endpoint | inhibition, % at 15 µM;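 active = compounds whose normalised, plate-corrected inhibition of enzyme fluorescence in the single-dose primary screen is 50% or more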
HDAC3 inh – inhibitors of human histone deacetylase 3. inhibition, % at 8.3 µM. recombinant HDAC3, fluorogenic peptide/trypsin coupled, fluorescence. 320,000 tested, 0.15% active; in the data active = inhibition above about 26%, passing the limit was not always enough; inconclusive = no clear call, values can overlap the other calls
M18AAP inhibitor – PfM18AAP enzyme inhibition; recombinant PfM18AAP, H-Glu-NHMec fluorogenic cleavage; inhibition, % at 7.35 µM; 290,000 tested, 1.2% active; AID 1822;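 active = inhibition above the campaign mean inhibition over all tested compounds plus 3 SD, cut at about 28% in these data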
UCH37 DUB inh – human UCH37 deubiquitinating enzyme inhibition; Q9Y5K5; purified proteasome/UCH37, Ub-AMC cleavage fluorescence; inhibition, % (no concentration beside the values); 330,000 tested, 0.33% active;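 active = mean inhibition over replicate wells above about 20%, limit read from the data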
Target sequence (Q9Y5K5 whole entry, looked up): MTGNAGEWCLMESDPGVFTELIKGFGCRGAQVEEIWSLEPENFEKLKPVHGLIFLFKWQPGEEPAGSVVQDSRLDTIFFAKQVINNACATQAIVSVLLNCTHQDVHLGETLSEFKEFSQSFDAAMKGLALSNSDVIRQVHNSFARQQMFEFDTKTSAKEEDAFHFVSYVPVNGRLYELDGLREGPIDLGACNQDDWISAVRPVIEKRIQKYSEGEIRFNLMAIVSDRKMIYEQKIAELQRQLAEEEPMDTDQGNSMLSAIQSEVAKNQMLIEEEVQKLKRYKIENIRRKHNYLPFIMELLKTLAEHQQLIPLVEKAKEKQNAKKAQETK
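Material: human UCH37 enzyme supplied as purified proteasome complex. Measure: % inhibition of Ub-AMC cleavage fluorescence. Medium: pH 7.4 Tris-HCl (50 mM) with ovalbumin, ATP-MgCl2, DTT. Times: 30 min preincubation with enzyme, 25 min cleavage at room temperature. Detection: AMC fluorescence intensity at 355/460 nm.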
Rtt109 Vps75 – inhibitors of Candida albicans Rtt109/Vps75 histone acetyltransferase; 330,000 tested, 0.16% active; inhibition, % at 34.9 µM; purified Rtt109/Vps75, ThioGlo CoA-SH fluorescence, 4 h; AID 540336;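 active = inhibition of at least 50% in every replicate; inconclusive = best replicate reaches 50% inhibition but some replicates fall short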
Hits are given with their value; i = inactive; ? = inconclusive; nt = no result given. Hits are enriched below; roughly 4.6% of the tested compounds scored in any of these assays.

SMILES	ALR H2O2 inh	FAS-TE inh	HDAC3 inh	M18AAP inhibitor	UCH37 DUB inh	Rtt109 Vps75
COCC(=O)Nc1sc2c(c1C(=O)OC)CCC(C)C2 (centres undefined)	i	i	i	i	i	i
CCN(C=NC1=NN(c2cccc(C(F)(F)F)c2)CC1)CC	94	i	i	i	i	i
CCOC(=O)c1c(-c2ccc(F)cc2)csc1N=CN(C)C	nt	nt	nt	nt	i	nt
Clc1ccc(Cl)c(-c2ccc(/C=N/c3ncn[nH]3)o2)c1	i	i	i	30.2	nt	i
CCOC(=O)c1cn(CC)c2cc(N3CCN(C)CC3)c(F)cc2c1=O	i	i	i	i	i	nt
Oc1cccc(Nc2ccccc2)c1	99	i	i	nt	i	i
CNC(=S)N(CCc1c(C)[nH]c2ccc(C)cc12)Cc1cccnc1	nt	i	i	i	i	i
S=c1[nH]ncn1/N=C/c1ccc(Br)cc1	98.0	i	i	i	nt	i
O=C(NNC(=S)NC(=O)c1sc2ccccc2c1Cl)c1ccc(Cl)cc1	98.4	i	i	i	nt	i
Cc1nn(C)cc1C=NNC(=O)Cn1cncn1	nt	nt	nt	nt	i	nt
COC(=O)COc1cccc2c(=O)n(CC(=O)N3CCCc4ccccc43)ccc12	89	i	i	i	i	i
O=C(CN1CCN(c2ccc(F)cc2)CC1)NCc1ccc(F)cc1	nt	i	i	i	i	i
Cc1cc(=O)oc2cc(OCC(=O)NN=Cc3cc([N+](=O)[O-])ccc3O)ccc12	nt	nt	nt	nt	i	nt
Cc1ncc(CO)c(C=NNC(=S)Nc2ccc(Cl)c(Cl)c2)c1O	nt	nt	nt	nt	i	nt
O=C1CC(N2CCN(c3ccc(O)cc3)CC2)C(=O)N1Cc1cccs1 (centres undefined)	99.2	i	i	i	i	i
O=[N+]([O-])c1ccc(C=NNC2=NS(=O)(=O)c3ccccc32)cc1	nt	nt	nt	nt	i	nt
COc1ccccc1NC(=O)c1c(NC(=O)CCC(=O)O)sc2c1CCCCC2	98	i	i	i	i	i
COC(=O)/C(=N/Nc1ccc(C)cc1)N1CCCc2ccccc21	99	i	i	i	nt	i
CSc1nc(/C=C2\C=Nc3ccccc32)c(O)n1C	85	i	i	i	nt	i
O=C(NNC(=S)NC(=O)c1ccccc1)c1cccnc1	98	i	i	i	i	i
Cn1c(=O)c2c(ncn2CCC(=O)NN=Cc2cccnc2)n(C)c1=O	nt	nt	nt	nt	i	nt
O=C(CS(=O)(=O)c1ccccc1)Nc1nnc(Cc2ccccc2)s1	87	i	i	i	i	i
Clc1ccc(-c2ccnc(Oc3ccc4ccccc4c3)n2)cc1	i	i	i	i	i	i
COCCN(C(=O)COC(=O)CSc1ccc2ccccc2c1)c1c(N)n(Cc2ccccc2)c(=O)[nH]c1=O	98	i	i	nt	i	i
COCCN=c1scc(-c2cc(OC)ccc2OC)n1N=Cc1c[nH]c2ccccc12	nt	nt	nt	nt	i	nt
SMILES	ALR H2O2 inh	FAS-TE inh	HDAC3 inh	M18AAP inhibitor	UCH37 DUB inh	Rtt109 Vps75
COc1ccc(C=NNc2ncc(-c3ccccc3)cn2)c(OC)c1	nt	nt	nt	nt	i	nt
C/C(=N\NC(=O)c1ccc(N2CCCC2=O)cc1)c1ccc(O)cc1O	i	i	i	28	nt	i
O=C(Oc1ccc(=O)n(-c2ccccc2)n1)c1ccc(Cl)cc1	?	i	i	i	i	i
CC(C)(C)NC(=O)C[C@H]1C[C@H](C(=O)N2CCOCC2)[C@@]2(CCC3CCCC3)c3[nH]c4cc(-c5ccco5)ccc4c3CCN2C1=O	nt	57.5	nt	nt	i	i
CN(C)c1ccc(NC(=O)C2CCCN(S(=O)(=O)c3ccccc3)C2)cc1 (centres undefined)	100	i	i	i	i	i
CN(C)c1ccc2c(c1)OC(N)=C(C#N)C2c1cccc(F)c1 (centres undefined)	i	i	i	30	i	i
CCOc1cc(CNc2ccc(N3CCOCC3)cc2)cc(Br)c1OCC	99	i	i	i	i	i
CSCc1ccc(C(=O)N2CCCC(Nc3ccc(F)cc3)C2)o1 (centres undefined)	98	i	i	i	i	i
CC(=O)NCc1ccc(S(=O)(=O)NN=Cc2ccc(Br)cc2)cc1	nt	nt	nt	nt	i	nt
O=C(NCc1ccncc1)C(=O)NCC(c1ccco1)N1CCN(c2ccc(F)cc2)CC1 (centres undefined)	94	i	i	i	i	53
CCOC(=O)/C(C#N)=C/c1cccc(C)c1	i	i	i	i	i	i
Oc1ccc(N=Cc2ccc(O)c(O)c2)cc1	99	i	i	46	i	i
CC(=NNc1ccc([N+](=O)[O-])cc1)c1ccc(O)cc1	nt	nt	nt	nt	i	nt
Cc1oc(-c2ccc(Cl)cc2)nc1CS(=O)CC(=O)NCCN1CCCCCC1 (centres undefined)	99	i	i	i	i	i
CCN1CCSc2ccc(C(=O)NCc3ccccc3C)cc21	90	i	i	i	i	i
Clc1cccc(C=NNc2nccs2)c1	nt	nt	nt	nt	i	nt
Cc1ccc(OCCCC(=O)NCc2ccco2)c(C)c1	95	nt	i	i	i	nt
O=C(CSc1nccn1Cc1ccco1)Nc1ccc(F)cc1	99.1	i	i	i	i	i
CSc1ccc(C(=S)N2CCN(C)CC2)cc1	i	i	i	i	i	nt
COc1cccc(NC(=O)CSc2nc3c(sc4ccccc43)c(=O)n2CCN(C)C)c1	100	i	i	i	i	142
C=C(C)C(=O)O[C@H]1CC(C)=CC(=O)C=C(C)[C@H](O)[C@@H]2OC(=O)C(=C)[C@@H]21	nt	nt	nt	nt	i	nt
COc1ccc(C(C)=NNC(=O)CNC(=O)/C=C/c2ccccc2OC)cc1	nt	nt	nt	nt	i	nt
COc1cc(C=NNC(=O)c2nc3ccccn3c2C)cc(OC)c1O	nt	nt	nt	nt	i	nt
COc1cc(C=NNC(=O)Nc2cccc3nsnc23)cc(OC)c1OC	nt	nt	nt	nt	i	nt
CC1CC(N(C(=O)c2ccco2)c2ccccc2)c2ccccc2N1 (centres undefined)	97	i	i	i	i	i
SMILES	ALR H2O2 inh	FAS-TE inh	HDAC3 inh	M18AAP inhibitor	UCH37 DUB inh	Rtt109 Vps75
N#C/C(=C/c1ccc(N2CCOCC2)o1)c1ccc(Br)cc1	92	i	i	i	i	i
Nc1ccc(N=Nc2ccc(N)cc2)cc1	98	i	i	i	i	i
O=S(=O)(CCc1ccccc1)N=Cc1cccs1	nt	nt	nt	nt	i	nt
COc1cc(/C=N/NC(=O)CNC(=O)c2ccncc2)ccc1O	99	i	i	i	nt	i
COc1ccc(-n2c(CNC(=O)COc3ccc(Cl)cc3)n[nH]c2=S)cc1	88.1	i	i	i	i	i
CC(=NNC(=O)c1ccoc1C)c1ccc(NC(=O)C2CCCC2)cc1	nt	nt	nt	nt	i	nt
Cc1nonc1C(=O)N1CCCC(N2CCN(c3ccc(F)cc3)CC2)C1 (centres undefined)	98.0	i	i	i	i	i
Cc1ccc(Sc2ccc(NC(=O)CCl)cc2)cc1C	98	i	i	i	i	nt
CC(=O)NC(=S)Nc1ccc(NC(=S)NC(=O)c2cccs2)cc1	i	i	i	i	i	i
Cc1ccc(CNC(=O)CSc2nc3c(sc4ccccc43)c(=O)n2CCCN2CCCC2)cc1	99	i	i	i	i	i

Source: PubChem BioAssay (several laboratories)
